Results collected from several papers.
Each line is one published result; the experiments were not run side by side.
Read-out: cell growth or viability

Compound | cell line | test | setting | quantity | value
COc1ccc(-c2ccc(-c3ccc(C(=N)N)nc3)s2)cc1Cl | SNB-75 | SRB | – | GI50 | 1.43 µM
Oc1ccc(Nc2nc(-c3ccc(Cl)cc3)cs2)cc1 | WM35 | MTS | 48 h | IC50 | 10.3 µM
COc1cccc(-c2cn(-c3cc(=O)oc4ccc(Br)cc34)nn2)c1 | CCRF-CEM | – | 48 h | CC50 | 10.3 µM
COc1ccc(-c2ccc(-c3ccc(C(=N)N)nc3)s2)cc1 | UACC-257 | SRB | – | GI50 | 1.8 µM
COc1cc(Nc2nccc(-c3cnn4nc(OC)ccc34)n2)cc(C(F)(F)F)c1 | RKO | ATP luminescence | – | IC50 | 0.27 µM
O=C(N/N=C/c1c(O)ccc2ccccc12)c1cc(-c2ccc3ccccc3c2)n[nH]1 | WM35 | MTS | 24 h | IC50 | 37 µM
COc1ccc(C2=Nn3c(NN=C4C(=O)Nc5ccc(OC)cc54)nnc3SC2)cc1 | SNB-75 | SRB | 10 µM | inhibition | 16%
CC(C)C[C@H](NC(=O)[C@H](Cc1ccccc1)NC(=O)c1cnccn1)B(O)O | EPLC-272H | ATP luminescence | – | IC50 | 0.0086 µM
COc1ccc(/C=C\c2cc(OC)c(OC)c(OC)c2)cc1O | CCRF-CEM | – | 48 h | CC50 | 0.036 µM
